proCasp7 act – procaspase-7 activators, primary screen, counter-screen for procaspase-3 activator project, biochemical, absorbance, HTS, human. activation, % at 8.5 µM. recombinant procaspase-7, Ac-DEVD-pNA absorbance 405 nm; D23A/D198A/D206A triple mutant, cannot self-cleave; scale: DMSO 0, 5 µM enzyme 100. 0.093% of 330,000 active. Caspase-7 (Homo sapiens), P55210. AID 463210, 2010;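 active = percent activation above the screen-wide mean plus 3 SD, cut at about 25% in these data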
Target sequence (P55210 whole entry D23A/D198A/D206A): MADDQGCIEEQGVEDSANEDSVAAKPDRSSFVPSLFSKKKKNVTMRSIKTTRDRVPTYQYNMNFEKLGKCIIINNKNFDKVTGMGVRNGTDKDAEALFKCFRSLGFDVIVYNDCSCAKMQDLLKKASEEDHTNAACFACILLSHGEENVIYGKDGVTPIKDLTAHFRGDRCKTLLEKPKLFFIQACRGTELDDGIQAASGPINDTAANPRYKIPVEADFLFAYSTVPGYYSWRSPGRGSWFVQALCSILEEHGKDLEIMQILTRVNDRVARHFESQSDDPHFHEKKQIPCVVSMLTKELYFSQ
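System: Uncleavable procaspase-7 mutant enzyme; Amount: 2 µM procaspase-7 mutant as dispensed; Schedule: 1 h compound preincubation, 2 h substrate cleavage, 25 °C; Measured by: 405 nm absorbance of p-nitroaniline; Evaluation: percent activation from buffer-corrected 0–120 min absorbance change; Control set: low DMSO alone, high DMSO plus 5 µM PC-7.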
PolyA inhibitor – polyadenylation inhibitors in yeast reporter cells, primary screen, luminescence, S. cerevisiae. activity score, % at 12 µM. 0.02% of 300,000 active. S. cerevisiae SKY197-pL101 polyadenylation reporter, beta-gal luminescence; efflux-impaired pdr1/pdr3 knockout yeast; score 100 = 6 SD above DMSO. AID 1875, 2009;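 active = lowest replicate activity score at least 50, where 100 means six control SD above control mean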;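 also: yeast exposed to compound for 9 h at 30 °C; higher score means more reporter readthrough which indicates perturbed polyadenylation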
AHR activator – AHR activators, primary screen, cell-based, luminescence, luciferase reporter, human; AHR-responsive luciferase reporter cells; activation, % at 5 µM; 2.5% of 320,000 active; AID 2796, 2010; in the data active = activation above about 47%
proCasp3 act – activators of human procaspase-3 D3A mutant, primary screen, biochemical, absorbance, PC-3 D3A mutant, single concentration. recombinant procaspase-3 D3A, Ac-DEVD-pNA absorbance 405 nm. AID 463141, 2010. 0.11% of 330,000 active. Caspase-3 (Homo sapiens), P42574. activation, % at 8.5 µM;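 active = activation above the mean of all tested compounds plus 3 SD, cut at about 21% in these data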
Target sequence (P42574 whole entry D9A/D28A/D175A): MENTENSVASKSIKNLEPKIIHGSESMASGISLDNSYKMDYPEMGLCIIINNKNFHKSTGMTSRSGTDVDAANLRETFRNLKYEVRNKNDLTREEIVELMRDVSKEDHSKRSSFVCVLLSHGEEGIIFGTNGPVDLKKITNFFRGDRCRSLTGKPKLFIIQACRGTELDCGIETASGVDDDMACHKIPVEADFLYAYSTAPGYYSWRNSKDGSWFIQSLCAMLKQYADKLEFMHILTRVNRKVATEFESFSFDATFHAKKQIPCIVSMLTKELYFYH
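Compound: 8.5 µM single point, 0.8% DMSO / Material: Autoprocessing-dead procaspase-3 D3A mutant enzyme / Timing: 1 h preincubation plus 2 h reaction at 25 °C / Medium: Zinc-free HEPES/NaCl buffer with 0.01% Triton X-100 at pH 7.4 / Technique: 405 nm absorbance of p-nitroaniline, reads at 0 and 120 min / Repeats: one well per compound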
AHR act cf – AHR activators, confirmation, cell-based, luminescence, luciferase reporter, human; shares compounds with AHR activator; human cells, AHR-responsive luciferase reporter; activation, % at 9 µM; 87% of 2,300 active; AID 2845, 2010; in the data active = activation above about 49%;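 also: HepG2 hepatoma cells carrying a DRE-driven firefly luciferase reporter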
PXR counter – human PXR activators, counter-screen for AHR activator project, cell-based, luciferase luminescence. shares compounds with AHR activator. cell-based PXR reporter. activation, % at 11.6 µM. 88% of 2,300 active. AID 434939, 2010; in the data active = activation above about 11%;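 also: human hepatoma DPX-2 cells expressing full-length human PXR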
Large screens that a line does not name were inactive (follow-up assays come after a bar, where shown). A selection: hits, their analogues and other compounds. The true share with any hit is near 2.6%.

CC(C)C[C@H](NC(=O)N1CCn2c1nc1ccccc12)C(=O)N[C@@H](Cc1ccccc1)C(=O)O	PolyA inhibitor inconclusive
CCc1ccccc1Nc1nc(-c2cccnc2)cs1	none
O=C(CSc1nnnn1Cc1ccccc1)Nc1ccc2c(c1)OCO2	AHR activator 102 | AHR act cf 85 | PXR counter 94
COc1ccc2nc(C)cc(N/N=C/c3ccccc3)c2c1	AHR activator 142 (no result: PolyA inhibitor) | AHR act cf 96 | PXR counter inactive
Cc1c(C(=O)Nc2ccc(N3CCOCC3)cc2)oc2ccccc12	AHR activator 85 | AHR act cf 131 | PXR counter 19
Cc1cnc(C(=O)OCC(=O)N2CCC(C)CC2)cn1	none (no result: PolyA inhibitor)
Cc1cc(N/N=C\c2ccccc2)nc(-c2ccccc2O)n1	AHR activator 82 | AHR act cf 108 | PXR counter 15
C/C(=N\NC(N)=O)c1ccc(Cl)s1	none
Cc1ccc(/C=N/NC(=S)NCCc2ccccc2)s1	none
Cc1ccccc1OCC(=O)Nc1ccc([N+](=O)[O-])cc1	none
c1ccc(Nc2nc(NCC3CCCO3)c3ccccc3n2)cc1 (stereo not given)	none
CCN(CC(=O)Nc1ccccc1OC)C(=O)CCOc1ccc(C(C)(C)C)cc1	none
O=C1N=C(N2CCOCC2)S/C1=C\c1cccs1	none
CC(C)NC(=O)c1ccc2c(=O)n(Cc3ccco3)c(=S)[nH]c2c1	none
Cc1ccn2c(=O)nc(SCC(=O)NCc3ccccc3Cl)nc2c1	none
COc1ccc(N2CCN(C(=O)CN(c3cccc(OC)c3)S(=O)(=O)c3ccccc3)CC2)cc1	none
CN(C)c1cccc(C(=O)n2cc(C(=O)c3cc(F)ccc3O)cn2)c1	AHR activator 86 | AHR act cf inactive | PXR counter 20
CCn1c(=O)cc(OCC(=O)NC2CC2)c2ccccc21	AHR activator 97 | AHR act cf 84 | PXR counter 25
O=[N+]([O-])c1ccc(Cl)c(S(=O)(=O)Nc2ccc(S(=O)(=O)N3CCOCC3)cc2)c1	none
Cc1[nH]n(C(N)=S)c(=O)c1N=Nc1cccc(Cl)c1	AHR activator 114 | AHR act cf 115 | PXR counter 13
OC1(C#Cc2c(-c3ccsc3)oc3ccc(N4CCOCC4)cc23)CCCCC1	AHR activator 111 | AHR act cf 120 | PXR counter 80
Cc1cc(C)c(OCC(=O)OCC(=O)NC2CCC(C)CC2)c(C)c1 (stereo not given)	none
COc1ccc(N(CCCN2C(=O)c3cccc4cccc(c34)C2=O)C(=O)c2cccc(OC)c2)cc1	AHR activator 88 | AHR act cf 99 | PXR counter 119
CCCCCC(=O)Nc1nc(C)c(-c2csc(Nc3cc(Cl)ccc3C)n2)s1	AHR activator 109 | AHR act cf 75 | PXR counter 27
COc1cc(CCC(=O)N2CCN(c3ncccn3)CC2)cc(OC)c1OC	none
Nc1c(C(=O)c2ccc(Br)cc2)oc2ccccc12	AHR activator 122 | AHR act cf 176
Cc1cc(NC(=O)c2oc3ccccc3c2C)ccc1-n1cnnn1	AHR activator 99 | AHR act cf 100 | PXR counter 14
Cc1ccc2nsnc2c1NC(=S)NC(=O)c1ccco1	AHR activator 97 | AHR act cf 111 | PXR counter 15
CCOc1ccc(S(=O)(=O)N2CCOCC2)cc1NC(=O)c1ccc(N2CCCC2=O)cc1	none
Cc1cc(NC(=O)CCC(=O)N(c2ccc(F)cc2)C(C(=O)NC2CCCC2)c2ccncc2)no1 (stereo not given)	AHR activator 91 | AHR act cf 81 | PXR counter 21
CCOc1ccc(Nc2nc(-c3sc(N)nc3C)cs2)cc1	AHR activator 114 | AHR act cf 112 | PXR counter 17
O=C(N/N=C/c1ccccc1C(=O)O)c1cccc(S(=O)(=O)Nc2cc(Cl)ccc2Cl)c1	none
COc1ccc(N=Cc2c(O)c3ccccc3oc2=O)cc1	none
COC(=O)c1ccc(Oc2nc3c(c(=O)n(C)c(=O)n3C)n2CCC(C)C)cc1	none
CCOc1ccccc1NC(=O)Nc1ccncc1	AHR activator 139.0 | AHR act cf 86.3 | PXR counter 18.4
O=C(Nc1ccccc1)N1CCc2ccccc2C1	AHR activator 103 | AHR act cf 132 | PXR counter 16
CC(=O)c1c(N2CCOCC2)[nH]c(-c2ccccc2)nc1=S	AHR activator 136 | AHR act cf 122 | PXR counter 75
CC(C)Oc1ccc(S(=O)(=O)N2CCCCC2)cc1NC(=O)C1CCC1	none
COc1ccc2nc(NC(=O)c3ccco3)sc2c1	none
C=CCn1c(-c2ccc(C)cc2)nc2ccccc21	none
O=C(Nc1ccc(S(=O)(=O)N2CCCCC2)cc1)c1ccc(Cl)nc1	none (no result: PolyA inhibitor)
Cc1occc1C(=O)Nc1sc2c(c1C(N)=O)CCCCC2	AHR activator 83 | AHR act cf 79 | PXR counter 49
CCCCCC(=O)Nc1nc(C)c(-c2csc(Nc3cc(OC)ccc3OC)n2)s1	AHR activator 84 | AHR act cf 82 | PXR counter 73
Cc1cc(C)cc(C(=O)NCc2ccc3c(c2)OCO3)c1	AHR activator 105.7 | AHR act cf 75.3 | PXR counter 51.6
CC(=O)C1=C(O)C(=O)N(c2nccs2)C1c1ccc(Br)cc1 (stereo not given)	AHR activator 171 | AHR act cf inactive | PXR counter inactive
COc1ccccc1C(=O)Nc1cccc(SC)c1	AHR activator 83.4 | AHR act cf 85.4 | PXR counter 22.5
O=C(O)c1cc(-c2ccc3c(c2)OCO3)nc2ccccc12	none
CC1(c2ccccc2Cl)NC(=O)N(CC(=O)Nc2ccc(N3CCCCC3)cc2)C1=O (stereo not given)	none
CN1CCN(c2ccc(Cl)cc2NC(=O)c2nn(-c3ccccc3)c(=O)c3ccccc23)CC1	none (no result: proCasp7 act, AHR activator, proCasp3 act)
Cc1ccc2c(c1)CCCN2C(=O)Nc1ccc2c(c1)OCO2	AHR activator 106.3 | AHR act cf 95.6 | PXR counter 82.9
COCCOC(=O)c1[nH]c2c(c1C)C(=O)CC(c1ccccc1)C2 (stereo not given)	AHR activator 115 | AHR act cf 56 | PXR counter 124
Cc1nc2ccc(Br)cn2c1C(=O)N/N=C\c1ccccc1Cl	PolyA inhibitor inconclusive
